MrgX1 agonist = agonists of human MrgX1 receptor, primary screen, HEK293 cells, Fluo-4 calcium flux | Mas-related G-protein coupled receptor member X1 (Homo sapiens), Q96LB2 | Fluo-4 calcium fluorescence, agonist mode; active compounds read high | B-score at 10 µM | 310,000 tested, 0.44% active;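 active = calcium response B-score plate-corrected fluorescence ratio at least 3 library SD, with starting fluorescence B-score inside 5 SD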
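Test system: Stable human MrgX1 HEK293 cell line | Schedule: Overnight plating before 1 h dye loading | Read-out basis: Baseline-normalised fluorescence change ratio, B-scored | Detection: Kinetic calcium dye fluorescence, Fluo-4 NW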
MrgX1 antagonist = antagonists of human MrgX1 receptor, primary screen, HEK293 cells, Fluo-4 calcium flux; BAM8-22 antagonism; active compounds read low; B-score at 10 µM; 310,000 tested, 1.3% active;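 active = calcium-response B-score plate-corrected more than 3 library SD below zero, starting fluorescence within 5 deviations, no agonist response on first addition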;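 note: peak minus trough fluorescence over baseline after final BAM8-22 challenge near maximal dose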
RGS4 act = RGS4 potentiators or activators, primary screen, cell-based, HEK293 M3R inducible RGS4, calcium flux; B-score at 10 µM; 310,000 tested, 0.92% active; carbachol calcium flux Fluo4; active compounds read low;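 active = B-score of the integrated calcium signal more than 4 SD below the library mean, with starting fluorescence not abnormally high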;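 note: negative B-score means reduced calcium response which marks RGS4 activation or potentiation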
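System – HEK293 FlpIn-TREx cells, stable M3R, doxycycline-inducible RGS4 · Reagent – ECmax carbachol challenge · Times – compound preincubation 20 min at room temperature before agonist · Technique – Fluo4 fluorescence kinetic imaging of calcium · Measure – B score of integrated Fluo4 ratio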
MrgX1 allo act = positive allosteric modulators of MrgX1, primary screen, HEK293 cells, Fluo-4 calcium flux; Mas-related G-protein coupled receptor member X1 (Homo sapiens), Q96LB2; FDSS; active compounds read high; B-score at 10 µM; 310,000 tested, 0.63% active;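 active = plate-corrected calcium response at least 3 library SD above typical, normal starting fluorescence, not activating the receptor alone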;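 note: compound read alongside a low EC10 to EC30 dose of BAM8-22 agonist; peak minus trough fluorescence over baseline measured at the second addition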
RGS4 block = RGS4 inhibitors, primary screen, cell-based, HEK293 M3R inducible RGS4, calcium flux. Fluo-4 calcium flux; active compounds read high; triggered by carbachol at its EC20. B-score at 10 µM. 310,000 tested, 0.45% active. AID 463165, 2010;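 active = B-score, a plate-corrected calcium signal, over three deviations above library mean, with baseline fluorescence within five deviations of library mean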;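 note: RGS4 expression induced by doxycycline in cells with stable M3 receptor; B-score is computed from the integrated fluorescence ratio over baseline after carbachol; higher B-score means a larger calcium signal and so more RGS4 inhibition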
KCC2 mod = KCC2 cotransporter modulators, thallium flux, primary screen, cell-based, HEK293 KCC2, FluoZin-2 fluorescence, MLSMR; Solute carrier family 12 member 5 (Homo sapiens), Q9H2X9; KCC2 cells, thallium flux FluoZin-2 fluorescence; B-score of Tl+ flux slope (higher = more flux/activation; lower = inhibition) at 10 µM; 190,000 tested, 2.2% active; AID 1456, 2008;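 active = thallium flux slope and its plate-corrected score both differing from the plate sample mean at a set confidence after two filtering rounds, in either direction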;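 note: slope of fluorescence scaled to starting intensity during 10 to 20 s after thallium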
* = called active by the depositor. Hits are enriched below; roughly 4.7% of the tested compounds scored in any of these assays.

How did C=C1[C@H]2CC[C@H]3[C@]4(C)C[C@H](O[C@H]5O[C@H](CO)[C@@H](OS(=O)(=O)O)[C@H](OS(=O)(=O)O)[C@H]5OC(=O)CC(C)C)C[C@@H](C(=O)O)[C@H]4CC[C@]3(C2)[C@H]1O do in these assays?
MrgX1 agonist: inactive; MrgX1 antagonist: inactive; MrgX1 allo act: inactive

What do the screens show for `CCOC(=O)[C@@H]1[C@H]2COc3ccc(Br)cc3[C@@H]2N2C(=O)N(c3cccc(C)c3)C(=O)[C@]12C`?
MrgX1 agonist: inactive; MrgX1 antagonist: inactive; RGS4 act: inactive; MrgX1 allo act: inactive; RGS4 block: inactive

How did COC(=O)C(Cc1ccc(N(CCCl)CCCl)cc1)N=Cc1ccccc1O (stereo unspecified) do in these assays?
MrgX1 agonist: inactive; MrgX1 antagonist: inactive; RGS4 act: -7.1*; MrgX1 allo act: inactive; RGS4 block: inactive

What do the screens show for `CC(=O)c1ccc(OCC(=O)N2CCCC(N(C)Cc3ccccc3)C2)cc1` (stereo unspecified)?
MrgX1 agonist: inactive; MrgX1 antagonist: inactive; RGS4 act: inactive; MrgX1 allo act: inactive; RGS4 block: inactive

How did CCOC(=O)c1ccc2[nH]c(-c3ccc(S(=O)(=O)F)cc3)cc(=O)c2c1 do in these assays?
MrgX1 agonist: inactive; MrgX1 antagonist: inactive; RGS4 act: inactive; MrgX1 allo act: inactive; RGS4 block: inactive; KCC2 mod: -0.63

How did CCCCc1cc(=O)oc2cc(OCC(=O)N3C[C@H]4C[C@@H](C3)c3cccc(=O)n3C4)c(Cl)cc12 do in these assays?
MrgX1 agonist: inactive; MrgX1 antagonist: inactive; RGS4 act: inactive; MrgX1 allo act: inactive; RGS4 block: inactive

Results for COc1cc(C=C2C(=O)NC(=O)NC2=O)ccc1OCc1ccc([N+](=O)[O-])cc1 ?
KCC2 mod: 0.053

Results for CCN(CC)c1ccc(/C=C2\C(=O)NC(=S)N(c3ccc(OC)cc3OC)C2=O)o1 ?
MrgX1 agonist: inactive; MrgX1 antagonist: inactive; RGS4 act: -7.2*; MrgX1 allo act: inactive; RGS4 block: inactive

What do the screens show for `Cn1c(O)c(C=NC2CCCCCC2)c(=O)[nH]c1=S`?
MrgX1 agonist: inactive; MrgX1 antagonist: -6.4*; RGS4 act: inactive; MrgX1 allo act: inactive; RGS4 block: inactive; KCC2 mod: 1.8

Results for CCCCn1c(O)c(C(CC)=NCc2cc(OC)cc(OC)c2)c(=O)[nH]c1=O ?
MrgX1 agonist: inactive; MrgX1 antagonist: inactive; RGS4 act: inactive; MrgX1 allo act: inactive; RGS4 block: inactive; KCC2 mod: -1.1

Results for CC(C)NS(=O)(=O)c1ccc(OCC(=O)N2CCN(Cc3ccccc3)CC2)cc1 ?
MrgX1 agonist: inactive; MrgX1 antagonist: inactive; RGS4 act: inactive; MrgX1 allo act: inactive; RGS4 block: inactive; KCC2 mod: -1.4

Results for CC(C)OCCCNC(=O)c1c(N)n(CC2CCCO2)c2nc3ccccc3nc12 (stereo unspecified) ?
MrgX1 agonist: inactive; MrgX1 antagonist: inactive; RGS4 act: -7.2*; MrgX1 allo act: inactive; RGS4 block: inactive; KCC2 mod: 0.43

What do the screens show for `Cc1cc(Oc2ccc(C(F)(F)F)cc2[N+](=O)[O-])c2c3c(c(=O)oc2c1)CCCC3`?
MrgX1 agonist: inactive; MrgX1 antagonist: inactive; RGS4 act: -7.4*; MrgX1 allo act: inactive; RGS4 block: inactive; KCC2 mod: 0.22

How did CC(C)(C)C(=O)Nc1ccc(S(=O)(=O)N2CC3CC(C2)c2cccc(=O)n2C3)cc1 (stereo unspecified) do in these assays?
MrgX1 agonist: inactive; MrgX1 antagonist: inactive; RGS4 act: inactive; MrgX1 allo act: inactive; RGS4 block: inactive

Results for CCCNC(=O)c1c(N)n(CC2CCCO2)c2nc3ccccc3nc12 (stereo unspecified) ?
MrgX1 agonist: inactive; MrgX1 antagonist: inactive; RGS4 act: inactive; MrgX1 allo act: inactive; RGS4 block: inactive; KCC2 mod: 0.66

What do the screens show for `CCC1C(C#N)=C(N)Oc2c1c(=O)oc1ccccc21` (stereo unspecified)?
MrgX1 agonist: inactive; MrgX1 antagonist: inactive; RGS4 act: inactive; MrgX1 allo act: inactive; RGS4 block: inactive

How did O=[N+]([O-])c1ccc(N2CCCC2)c2ccncc12 do in these assays?
MrgX1 agonist: inactive; MrgX1 antagonist: -5.1*; RGS4 act: inactive; MrgX1 allo act: inactive; RGS4 block: inactive; KCC2 mod: -0.47

Results for Cc1cc(O)c2c(C)c(CC(=O)N3C[C@H]4C[C@@H](C3)c3cccc(=O)n3C4)c(=O)oc2c1 ?
MrgX1 agonist: inactive; MrgX1 antagonist: -5.2*; RGS4 act: inactive; MrgX1 allo act: inactive; RGS4 block: inactive

What do the screens show for `c1ccc(CN2CCNCC2)nc1`?
MrgX1 agonist: inactive; MrgX1 antagonist: inactive; RGS4 act: inactive; MrgX1 allo act: inactive; RGS4 block: inactive

What do the screens show for `O=C1NC(=O)C(=Cc2ccc(Oc3ccc([N+](=O)[O-])cc3)cc2)C(=O)N1`?
MrgX1 agonist: inactive; MrgX1 antagonist: inactive; RGS4 act: inactive; MrgX1 allo act: 7*; RGS4 block: inactive; KCC2 mod: -0.28

Results for O=C(N/N=C/c1c(O)n(CCc2ccc(F)cc2)c(=O)[nH]c1=O)c1ccccc1 ?
MrgX1 agonist: inactive; MrgX1 antagonist: inactive; RGS4 act: inactive; MrgX1 allo act: inactive; RGS4 block: inactive; KCC2 mod: -0.4

Results for O=C1OC(c2ccc([N+](=O)[O-])cc2)=N/C1=C/N1CC2CC(C1)c1cccc(=O)n1C2 (stereo unspecified) ?
MrgX1 agonist: 57*; MrgX1 antagonist: inactive; RGS4 act: inactive; MrgX1 allo act: inactive; RGS4 block: inactive; KCC2 mod: -5.2

Results for Oc1c(Br)cc(Br)cc1Oc1ccc(Br)cc1Br ?
MrgX1 agonist: inactive; MrgX1 antagonist: inactive; RGS4 act: inactive; MrgX1 allo act: inactive; RGS4 block: inactive; KCC2 mod: 6*

Results for O=c1[nH]c(O)c(N=Nc2ccc([N+](=O)[O-])cc2)c(=O)[nH]1 ?
MrgX1 agonist: inactive; MrgX1 antagonist: inactive; RGS4 act: inactive; MrgX1 allo act: inactive; RGS4 block: inactive; KCC2 mod: -0.28

Bioassay records: PubChem BioAssay, several laboratories
